pKi: −log10 of the molar value.
Tests used:
[1] = target: T1, Adenosine receptor A3 (Homo sapiens, UniProt P0DMS8); assay: Displacement of [3H]NECA from human adenosine A3 receptor expressed in human HeLa cells by liquid scintillation counting; assay type: cell-based; conditions: read-out: Ki
T1 sequence (P0DMS8 whole entry): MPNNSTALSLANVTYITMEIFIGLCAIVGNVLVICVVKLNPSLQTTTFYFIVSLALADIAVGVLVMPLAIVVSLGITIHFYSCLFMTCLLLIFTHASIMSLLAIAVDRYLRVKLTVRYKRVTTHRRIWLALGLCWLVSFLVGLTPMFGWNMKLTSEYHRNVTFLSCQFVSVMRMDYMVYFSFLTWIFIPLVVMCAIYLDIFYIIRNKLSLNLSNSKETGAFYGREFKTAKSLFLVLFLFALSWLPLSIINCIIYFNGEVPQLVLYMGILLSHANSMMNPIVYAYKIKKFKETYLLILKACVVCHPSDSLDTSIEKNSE
Method in brief: (§1)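 HeLa membranes (90 μg) carrying hA3AR were incubated with [3H]NECA (30 nM) at 25 °C for 180 min, with six concentrations from 0.1 nM to 1 μM. Nonspecific binding was defined with 100 μM R-PIA. Filters were washed six times and counted by scintillation.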

[2] = target: T2, Adenosine receptor A2a (Homo sapiens, UniProt P29274); assay: Displacement of [3H][…] from human adenosine A2A receptor expressed in human HeLa cells by liquid scintillation counting; assay type: cell-based
T2 sequence (P29274 whole entry): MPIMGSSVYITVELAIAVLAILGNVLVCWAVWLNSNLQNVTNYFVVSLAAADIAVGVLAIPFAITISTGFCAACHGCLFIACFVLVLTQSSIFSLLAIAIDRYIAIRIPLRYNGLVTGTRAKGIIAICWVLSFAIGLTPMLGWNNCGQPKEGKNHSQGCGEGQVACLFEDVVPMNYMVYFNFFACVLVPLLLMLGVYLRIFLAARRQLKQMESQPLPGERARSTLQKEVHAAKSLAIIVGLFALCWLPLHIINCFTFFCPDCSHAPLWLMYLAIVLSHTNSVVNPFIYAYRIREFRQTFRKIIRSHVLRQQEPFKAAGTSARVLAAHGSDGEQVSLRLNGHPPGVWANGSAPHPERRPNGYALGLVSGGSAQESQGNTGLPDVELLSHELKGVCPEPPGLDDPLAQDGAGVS
Method in brief: (§2)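 Nonspecific binding was defined with 50 μM NECA. Filters were washed four times with ice-cold buffer, then counted by scintillation. Ki (Cheng–Prusoff) is mean ± SEM, n=3; % displacement at 0.1 μM is n=2.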

[3] = target: T3, Adenosine receptor A1 (Homo sapiens, UniProt P30542); assay: Displacement of [3H]DPCPX from human adenosine A1 receptor expressed in CHO cells by liquid scintillation counting; assay type: cell-based
T3 sequence (P30542 whole entry): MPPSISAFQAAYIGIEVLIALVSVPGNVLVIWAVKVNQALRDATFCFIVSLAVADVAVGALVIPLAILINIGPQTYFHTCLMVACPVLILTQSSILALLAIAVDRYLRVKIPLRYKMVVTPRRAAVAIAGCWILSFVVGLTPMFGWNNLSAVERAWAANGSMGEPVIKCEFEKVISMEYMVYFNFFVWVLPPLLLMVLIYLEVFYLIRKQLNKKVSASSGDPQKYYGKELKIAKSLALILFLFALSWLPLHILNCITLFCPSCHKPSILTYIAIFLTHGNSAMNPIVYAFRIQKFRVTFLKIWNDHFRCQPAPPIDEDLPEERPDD
Method in brief: (§3)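 Transfected CHO cell membranes (15 μg) were incubated with [3H]DPCPX at 25 °C for 60 min, with six test concentrations from 0.1 nM to 1 μM. Nonspecific binding was defined with 10 μM R-PIA. Filters were washed four times with ice-cold buffer before scintillation counting. Ki (Cheng–Prusoff) is mean ± SEM, n=3; % displacement at 0.1 μM is n=2.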

[4] = target: T4, Adenosine receptor A2b (Homo sapiens, UniProt P29275); assay: Displacement of [3H]DPCPX from human adenosine A2B receptor expressed in HEK293 cells by liquid scintillation counting; assay type: cell-based
T4 sequence (P29275 whole entry): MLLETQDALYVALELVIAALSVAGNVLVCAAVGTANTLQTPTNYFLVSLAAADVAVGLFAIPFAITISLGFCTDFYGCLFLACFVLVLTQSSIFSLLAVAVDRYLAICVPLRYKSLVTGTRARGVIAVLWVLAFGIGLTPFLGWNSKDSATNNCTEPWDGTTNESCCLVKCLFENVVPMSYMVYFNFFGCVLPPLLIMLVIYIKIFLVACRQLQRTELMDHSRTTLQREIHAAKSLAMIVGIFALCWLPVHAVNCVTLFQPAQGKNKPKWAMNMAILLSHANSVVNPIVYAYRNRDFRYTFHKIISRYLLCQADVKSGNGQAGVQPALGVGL
Method in brief: (§4)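 HEK-293 membranes (18 μg) were incubated with [3H]DPCPX (35 nM) at 25 °C for 30 min, with six concentrations from 0.1 nM to 1 μM. Nonspecific binding was defined with 400 μM NECA. Filters were washed six times with ice-cold buffer and counted by scintillation. Ki (Cheng–Prusoff) is mean ± SEM, n=3; % displacement at 0.1 μM is n=2.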

[5] = target: T5, Adenosine receptor A1 (Homo sapiens) (UniProt P30542); assay: Displacement of [3H]DPCPX from human adenosine A1 receptor expressed in CHO cells at 0.1 uM by liquid scintillation counting; assay type: cell-based; method in brief: as §3
T5 sequence (whole entry): T3 sequence (P30542 whole entry)

[6] = target: T6, Adenosine receptor A3 (Homo sapiens) (UniProt P0DMS8); assay: Antagonist activity at human adenosine A3 receptor expressed in human HeLa cells assessed as inhibition of forskolin-stimulated cAMP production by enzyme immunoassay; assay type: functional, cell-based
T6 sequence (whole entry): T1 sequence (P0DMS8 whole entry)
Method in brief: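 Intact cells expressing hA3AR were stimulated with 10 μM forskolin, and receptor activation was induced with 0.1 μM NECA. Antagonist concentration-response curves were run against the NECA-induced cAMP decrease, with cAMP measured by enzyme immunoassay. K_B was derived from IC50, agonist concentration, agonist EC50 and curve slope. Data are mean ± SEM of two separate experiments.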

[7] = target: T2, Adenosine receptor A2a; assay: Displacement of [3H][…] from human adenosine A2A receptor expressed in human HeLa cells at 0.1 uM by liquid scintillation counting; assay type: cell-based; method in brief: as §2
[8] = target: T7, Adenosine receptor A2b (Homo sapiens) (UniProt P29275); assay: Displacement of [3H]DPCPX from human adenosine A2B receptor expressed in HEK293 cells at 0.1 uM by liquid scintillation counting; assay type: cell-based; method in brief: as §4
T7 sequence (whole entry): T4 sequence (P29275 whole entry)

[9] = target: T6, Adenosine receptor A3 (Homo sapiens); assay: Displacement of [3H]NECA from human adenosine A3 receptor expressed in human HeLa cells at 0.1 uM by liquid scintillation counting; assay type: cell-based
Method in brief: as §1, with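 “scintillation. Ki (Cheng–Prusoff) is mean ± SEM, n=3; % displacement at 0.1 μM is n=2.” for “scintillation.”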

[10] = target: T6, Adenosine receptor A3 (Homo sapiens); assay: Displacement of [3H]NECA from human adenosine A3 receptor expressed in human HeLa cells at 1 uM by liquid scintillation counting; assay type: cell-based
[11] = target: T2, Adenosine receptor A2a; assay: Displacement of [3H][…] from human adenosine A2A receptor expressed in human HeLa cells at 1 uM by liquid scintillation counting; assay type: cell-based
[12] = target: T7, Adenosine receptor A2b (Homo sapiens); assay: Displacement of [3H]DPCPX from human adenosine A2B receptor expressed in HEK293 cells at 1 uM by liquid scintillation counting; assay type: cell-based

CCC(=O)Nc1nc(-c2ccccc2)cc(-c2ccccc2)n1
pKi [1]: 6.27
pKi [2]: 6.26
pKi [3]: 7.50
pKi [4]: 7.37

CCC(=O)Nc1cc(-c2ccc3c(c2)OCO3)nc(-c2ccc3c(c2)OCO3)n1
pKi [1]: 7.84
pKi [2]: 5.59
pKi [3]: 8.28
pKi [4]: 5.78

CC(=O)Nc1cc(-c2ccc(C)cc2)nc(-c2ccc(C)cc2)n1
pKi [1]: 8.36
inhibition [5]: 2%
Kb [6]: 0.00356 µM
inhibition [7]: 8%
inhibition [8]: 2%

CCC(=O)Nc1cc(-c2ccc(F)cc2)nc(-c2ccc(F)cc2)n1
pKi [1]: 7.92
inhibition [8]: 1%
pKi [2]: 6.37
pKi [3]: 7.08

CCC(=O)Nc1nc(-c2ccccc2F)cc(-c2ccccc2F)n1
pKi [1]: 6.55
pKi [2]: 6.37
pKi [3]: 7.32
pKi [4]: 6.51

CCCC(=O)Nc1nc(-c2ccsc2)cc(-c2ccsc2)n1
inhibition [9]: 2%
inhibition [8]: 12%
pKi [2]: 5.34
pKi [3]: 7.07

CCC(=O)Nc1cc(-c2ccco2)nc(-c2ccco2)n1
pKi [1]: 8.21
pKi [2]: 8.19
pKi [3]: 7.81
pKi [4]: 7.69

CCCC(=O)Nc1nc(-c2ccccc2F)cc(-c2ccccc2F)n1
inhibition [9]: 15%
inhibition [8]: 6%
pKi [2]: 6.19
pKi [3]: 7.63

CCC(=O)Nc1cc(-c2cccs2)nc(-c2cccs2)n1
pKi [1]: 7.66
inhibition [8]: 17%
pKi [2]: 6.94
pKi [3]: 7.48

CCCC(=O)Nc1cc(-c2cccs2)nc(-c2cccs2)n1
pKi [1]: 7.64
inhibition [8]: 8%
pKi [2]: 6.82
pKi [3]: 7.48

CCCC(=O)Nc1nc(-c2ccccc2)cc(-c2ccccc2)n1
inhibition [10]: 38%
inhibition [11]: 7%
inhibition [7]: 3%
inhibition [12]: 54%
inhibition [9]: 17%
inhibition [8]: 14%

CCC(=O)Nc1cc(-c2ccc(Cl)cc2)nc(-c2ccc(Cl)cc2)n1
pKi [1]: 7.60
inhibition [5]: 16%
Kb [6]: 0.00388 µM
inhibition [7]: 20%
inhibition [8]: 3%

CCCC(=O)Nc1cc(-c2ccco2)nc(-c2ccco2)n1
pKi [1]: 8.00
pKi [2]: 8.24
pKi [3]: 8.11
pKi [4]: 7.79

CCC(=O)Nc1nc(-c2ccsc2)cc(-c2ccsc2)n1
pKi [1]: 5.89
pKi [2]: 5.72
pKi [3]: 6.44
pKi [4]: 5.49

CCCC(=O)Nc1nc(-c2cccs2)cc(-c2cccs2)n1
inhibition [9]: 24%
inhibition [8]: 3%
pKi [2]: 6.70
pKi [3]: 6.59

CC(=O)Nc1cc(-c2ccc3c(c2)OCO3)nc(-c2ccc3c(c2)OCO3)n1
pKi [1]: 8.48
inhibition [8]: 2%
pKi [2]: 5.48
pKi [3]: 7.75

CCC(=O)Nc1cc(-c2ccc(OC)cc2)nc(-c2ccc(OC)cc2)n1
pKi [1]: 8.44
inhibition [5]: 8%
Kb [6]: 0.0014 µM
inhibition [7]: 1%
inhibition [8]: 3%

CCCC(=O)Nc1cc(-c2ccoc2)nc(-c2ccoc2)n1
inhibition [9]: 3%
inhibition [8]: 1%
pKi [2]: 6.26
pKi [3]: 7.19

CCC(=O)Nc1cc(-c2ccoc2)nc(-c2ccoc2)n1
pKi [1]: 7.90
pKi [2]: 7.08
pKi [3]: 6.88
pKi [4]: 7.31

CC(=O)Nc1cc(-c2ccccc2)nc(-c2ccccc2)n1
pKi [1]: 7.92
inhibition [8]: 19%
pKi [2]: 6.59
pKi [3]: 7.51

CCC(=O)Nc1nc(-c2ccc(SC)cc2)cc(-c2ccc(SC)cc2)n1
pKi [1]: 5.35
pKi [2]: 6.74
pKi [3]: 6.30
pKi [4]: 6.43

CCCC(=O)Nc1cc(-c2ccccc2)nc(-c2ccccc2)n1
pKi [1]: 6.77
inhibition [8]: 1%
pKi [2]: 6.99
pKi [3]: 7.71

CC(=O)Nc1cc(-c2ccco2)nc(-c2ccco2)n1
pKi [1]: 8.52
pKi [2]: 8.09
pKi [3]: 7.39
pKi [4]: 7.92

CCC(=O)Nc1cc(-c2ccccc2F)nc(-c2ccccc2F)n1
pKi [1]: 6.80
inhibition [8]: 16%
pKi [2]: 6.99
pKi [3]: 7.50

CCCC(=O)Nc1cc(-c2ccc(OC)cc2)nc(-c2ccc(OC)cc2)n1
pKi [1]: 7.96
inhibition [5]: 8%
Kb [6]: 0.00157 µM
inhibition [7]: 4%
inhibition [8]: 1%

CC(=O)Nc1cc(-c2ccoc2)nc(-c2ccoc2)n1
pKi [1]: 8.00
inhibition [5]: 1%
pKi [2]: 7.13
pKi [4]: 6.52

O=C(Nc1nc(-c2ccccc2)cc(-c2ccccc2)n1)C1CCCC1
pKi [1]: 6.77
inhibition [12]: 52%
pKi [2]: 6.71
pKi [3]: 8.67

CCC(=O)Nc1cc(-c2ccccc2)nc(-c2ccccc2)n1
pKi [1]: 7.34
pKi [2]: 7.07
pKi [3]: 7.65
pKi [4]: 7.12

CC(C)(C)CC(=O)Nc1cc(-c2ccccc2)nc(-c2ccccc2)n1
inhibition [10]: 39%
inhibition [11]: 32%
inhibition [12]: 4%

CCC(=O)Nc1cc(-c2ccsc2)nc(-c2ccsc2)n1
pKi [1]: 7.19
pKi [2]: 7.20
pKi [3]: 7.40
pKi [4]: 6.78

COc1ccc(-c2cc(NC(C)=O)nc(-c3ccc(OC)cc3OC)n2)c(OC)c1
pKi [1]: 8.27
inhibition [5]: 1%
Kb [6]: 0.00385 µM
inhibition [7]: 6%
inhibition [8]: 2%

CC(C)C(=O)Nc1nc(-c2ccccc2)cc(-c2ccccc2)n1
inhibition [10]: 45%
inhibition [11]: 44%
inhibition [12]: 79%

Source: ChEMBL document CHEMBL1649418, “Pyrimidine derivatives as potent and selective A3 adenosine receptor antagonists” (J Med Chem, 2011)
